Shown are actives, neighbours in structure and some others; about 1.2% of the full set was active somewhere.
procasp7 counter: counter-screen for procaspase-3 activators: activators of human procaspase-7. recombinant procaspase-7, Ac-DEVD-pNA absorbance 405 nm; D23A/D198A/D206A triple mutant, cannot self-cleave; scale: DMSO 0, 5 µM enzyme 100. activation, % at 8.5 µM. 0.093% of 330,000 active. AID 463210;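 active = percent activation above the screen-wide mean plus 3 SD, cut at about 25% in these data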
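Assay system: Uncleavable procaspase-7 mutant enzyme; Input: 2 µM procaspase-7 mutant as dispensed; Also added: DEVD-pNA substrate; Medium: Zinc-free HEPES pH 7.4 with 300 mM NaCl, 0.01% Triton X-100; Timing: 1 h compound preincubation, 2 h substrate cleavage, 25 °C; Measured by: Epi-absorbance of released pNA at 405 nm, two timepoints.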
proCasp3 act: activates human procaspase-3. P42574. recombinant procaspase-3 D3A, Ac-DEVD-pNA absorbance 405 nm. activation, % at 8.5 µM. 0.11% of 330,000 active;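 active = activation above the mean of all tested compounds plus 3 SD, cut at about 21% in these data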;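 also: 0% = DMSO alone and 100% = DMSO wells spiked with extra 5 µM PC-3 D3A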
Target sequence (P42574 whole entry D9A/D28A/D175A): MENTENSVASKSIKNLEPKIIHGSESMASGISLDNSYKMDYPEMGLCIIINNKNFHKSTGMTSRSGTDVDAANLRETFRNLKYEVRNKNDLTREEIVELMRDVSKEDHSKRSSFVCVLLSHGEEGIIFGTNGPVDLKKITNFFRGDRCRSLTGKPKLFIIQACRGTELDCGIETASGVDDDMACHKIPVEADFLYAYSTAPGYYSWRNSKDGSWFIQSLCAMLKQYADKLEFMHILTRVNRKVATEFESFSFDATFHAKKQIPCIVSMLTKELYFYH
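Assay system: Autoprocessing-dead procaspase-3 D3A mutant enzyme; also added: Ac-DEVD-pNA; doses: one concentration, 8.5 µM nominal, 0.8% DMSO; times: 1 h compound preincubation, 2 h substrate hydrolysis at 25 °C; technique: 405 nm absorbance of p-nitroaniline, reads at 0 and 120 min; measure: % activation between DMSO and enzyme-spiked controls; repeats: single replicate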
MsrA act: activators of bovine methionine sulfoxide reductase A; purified bovine MsrA, absorbance read-out; 0.3% of 360,000 active; activation, % at 10.6 µM; in the data active = activation above about 7.5%;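 also: 0% = vehicle and 100% = reference activator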
MsrA inhibitor: inhibitors of bovine MsrA. inhibition, % at 15.5 µM. 0.75% of 360,000 active. purified bovine MsrA, absorbance read-out; in the data active = inhibition above about 4.5%;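 also: 0% = vehicle wells with enzyme and 100% = reference inhibitor wells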
A1 inh: inhibitors of the anti-apoptotic protein A1, read as caspase activation; 0.066% of 330,000 active; caspase activation, % (concentration not given with the values); MEF A1-2A-BIM cells, Caspase-Glo 3/7 luminescence, 3 h; percent of clofoctol response, vehicle zero;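 active = over half of replicate activation scores above 10%, or exactly half above 10 with the replicate mean above 10; inconclusive = replicate mean below 10 yet half the replicates above 10; inactive = over half of replicates below 10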
* hit, by the source's call; ? = inconclusive; / = no result shown.

SMILES	procasp7 counter	proCasp3 act	MsrA act	MsrA inhibitor	A1 inh
COc1cc2c(-c3ccccc3)c(C)oc2cc1/C=N/NC(N)=S	-2	6	-2	2	6.7*
O=C(NCc1ccccc1)c1cc(-c2ccncc2)nc2ccc(S(=O)(=O)N3CCOCC3)cc12	-3	-2	0	1	0
C/C(=N\NS(=O)(=O)c1ccc([N+](=O)[O-])cc1)c1ccc(NC(=O)c2ccco2)cc1	-7	-5	-4	4.6*	-2
O=C(CC1CCCC1)N[C@@H](Cc1cccnc1)C(=O)N1CCC[C@H]1C(=O)NCCc1ccccc1Cl	/	/	/	1	/
Cc1cnc(C(=O)OCC(=O)N2c3ccccc3NC(=O)C2(C)C)cn1	8	0	-3	-1	0
COc1ccc(C(C)(C)C)cc1N1C(=O)[C@@H]2CSCCS(=O)(=O)N2C1=O	/	/	/	0	/
C[C@@H]1CN([C@@H](C)CO)C(=O)CCCn2nncc2CO[C@H]1CN(C)CC1CC1	/	/	/	0	/
COc1ccc(Nc2ccc3c(c2)=NC2(CCCCC2)[N+]=3[O-])cc1	-4	-5	5	15*	0
CC(=O)Nc1ccc(/C=C(\C#N)C(=O)NC2CCCCC2)cc1	5	-4	-1	4.6*	0
CCOc1cc(/C=N/N=C(\N)c2nonc2N)cc(Br)c1OCc1cccc2ccccc12	3	1	-4	0	6.4*
O=C(/C=C/c1ccc2c(c1)OCO2)Nc1c(C(=O)O)[nH]c2ccccc12	-6	-5	-2	4.7*	-1
CCCN1CCCCC(NC(=O)c2ccccc2OC)C1=O (configuration not stated)	/	/	/	1	/
CCn1c(Cl)c(C=O)s/c1=N\S(=O)(=O)c1ccccc1	-35	-26	-18	3	56*
O=C(c1ccccc1NS(=O)(=O)c1cccc([N+](=O)[O-])c1)N1CCOCC1	7	26*	-3	0	0
Cc1ccc(CCNC(=O)c2cc(-c3ccncc3)nc3ccc(S(=O)(=O)N4CCOCC4)cc23)cc1	12	2	-10	0	6.4*
Cc1ccc(NC(=O)COC(=O)c2ccc([N+](=O)[O-])s2)c(C)c1	1	3	5	2	2
COc1ccccc1/C=C/C=N/NC(=O)c1ccco1	0	-5	-6	4.6*	0
CCCNC(=O)C[C@H]1C[C@H]2c3cc(NC(=O)Nc4ccc(F)cc4)ccc3O[C@H]2[C@@H](CO)O1	/	/	-10	1	/
COc1cccc(/C=N/NC(=O)c2[nH]c(C)c(C(=O)N/N=C/c3cccc(OC)c3O)c2C)c1O	-11	17	-8	5.0*	0
O=C1C=CC(=O)N1c1ccc(OC(F)F)cc1	-29	-35	-17	47*	-4
CCCn1c(Cc2ccccc2)n[nH]c1=S	-20	-6	1	0	0
O=C(C(=O)N1CCC(CNS(=O)(=O)c2ccc(C(F)(F)F)cc2)CC1)c1cccs1	/	/	/	1	/
CCOC(=O)N1CCN(c2ccc(C(C)=O)cc2F)CC1C (configuration not stated)	3	4	-4	4.6*	0
O=C1c2cccc3c([N+](=O)[O-])ccc(c23)C(=O)N1Cc1cccnc1	/	/	-6	7.9*	/
CN1C(=O)NC(c2ccc(O)cc2)C(C(=O)c2cccs2)C1(O)C(F)(F)F (configuration not stated)	-3	-13	-11	4.5*	0
CCc1cc2c(nc1CC)CCCN2Cc1ccc(Br)cc1	/	/	/	1	/
CCOC(=O)c1ccc(Cl)c(NC(=O)c2cccnc2)c1	-3	8	/	/	1
COc1ccc(/C=C2\SC(=O)N(CC(=O)Nc3ccc(O)cc3)C2=O)cc1OC	/	/	-2	3	0

Screening results (PubChem BioAssay)
